Drawing on ChEMBL document CHEMBL1123033, “Synthesis and antiherpes simplex virus activity of 9-[(1,3-dihydroxy-2-propylthio)methyl]guanine” (1985), this text covers IC50, Mean survival time and Survivors for 5 molecules.

Calls of active or inactive are those of the source. No cut-off for these calls is given here. A value given as a limit tells only on which side of the number the result lay.

One assay deals with Human alphaherpesvirus 1. As to the kind of experiment: In vitro antiviral and anticellular activity was evaluated against herpes simplex virus HSV-1 (F strain) in vero cells tissue culture. In kind it is functional. The note with it: Human alphaherpesvirus 1, Vero; read-out: ID50 (the source's name). In a few lines:
(§1)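 Plaque reduction assay in Vero cells infected with HSV; cells exposed to the nucleoside analogue. ID50 is the dose giving a 50% drop in plaque count relative to untreated controls.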

For assay [1], the system named is Human alphaherpesvirus 2. Briefly: In vitro antiviral and anticellular activity was evaluated against herpes simplex virus HSV-2 (G strain) in vero (HSV-2 G ) cells. In kind it is functional. The note with it: Human alphaherpesvirus 2, Vero; read-out: ID50 (the source's name). An outline of the steps: as §1
Assay [2] has as its system Mus musculus. As to the kind of experiment: (§2) Mean survival time of HSV-2 induced mortality in mice was determined when the 10 mg/Kg of compound was administered subcutaneously. Type of assay: functional, organism-based. In a few lines: (§3)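 Mice (female Swiss-Webster, ~20 g) challenged intraperitoneally with 5 × 10^4 PFU HSV-2 strain G (~10 LD50); subcutaneous dosing once daily for 4 days, first dose 24 h after infection, with a saline group run alongside. Mean survival time in days ± standard deviation; probability by Mann-Whitney u-test.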

Assay [3] has as its system Mus musculus. As to the kind of experiment: Mean survival time of HSV-2 induced mortality in mice was determined when the 30 mg/Kg of compound was administered subcutaneously; NS means not significant. Type of assay: functional, organism-based. An outline of the steps:
as §3

For assay [4], the system named is Mus musculus. Briefly: Effect of subcutaneous dose at 10 mg/kg on HSV-2 induced mortality in mice; 1/16. In kind it is functional. An outline of the steps:
(§4)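 Female Swiss-Webster mice (~20 g) infected intraperitoneally with 5 × 10^4 PFU HSV-2 strain G (~10 LD50), then dosed subcutaneously once daily (24-h intervals) for 4 days starting 24 h post-infection, with a saline group run alongside. Read-out is survivors/total (15–16 mice per group) with percent survivors; probability by Fisher exact test.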

Assay [5] has as its system Mus musculus. Briefly: Effect of subcutaneous dose at 100 mg/kg on HSV-2 induced mortality in mice; 8/15. In kind it is functional. In a few lines:
as §4

Assay [6] relates to Mus musculus. As to the kind of experiment: Effect of subcutaneous dose at 30 mg/kg on HSV-2 induced mortality in mice; 2/16. In kind it is functional. In a few lines:
as §4

Assay [7] relates to Mus musculus. As to the kind of experiment: Effect of subcutaneous dose at 10 mg/kg on HSV-2 induced mortality in mice. Type of assay: functional. An outline of the steps:
as §4

Assay [8] has as its system Mus musculus. As to the kind of experiment: Effect of subcutaneous dose at 30 mg/kg on HSV-2 induced mortality in mice. In kind it is functional. In a few lines: as §4
Another assay has as its system Vero. As to the kind of experiment: In vitro antiviral and anticellular activity was evaluated against vero cells in tissue culture. The note with it: Chlorocebus sabaeus, read-out: ID50 (the source's name). In kind it is functional. An outline of the steps:
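Anticellular activity measured by cell proliferation assay in uninfected Vero cells.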

In a further assay the test system is Human betaherpesvirus 5. Briefly: In vitro antiviral and anticellular activity was evaluated against human cytomegalovirus (HCMV AD 169) in […]. In kind it is functional. The note with it: read-out: ID50 (the source's name). An outline of the steps:
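Plaque reduction assay in MRC-5 cells infected with HCMV and treated with the nucleoside analogue. ID50 is the dose cutting plaque numbers by 50% versus untreated controls.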

For assay [9], the system named is Human alphaherpesvirus 2. Briefly: In vitro antiviral and anticellular activity was evaluated against herpes simplex virus HSV-2 (G strain) in vero cells. In kind it is functional. Particulars: Human alphaherpesvirus 2, Vero; read-out: ID50 (the source's name). An outline of the steps: as §1
In assay [10] the test system is Mus musculus. As to the kind of experiment: Effect of subcutaneous dose at 10 mg/kg on HSV-2 induced mortality in mice; 7/16. In kind it is functional. In a few lines:
as §4

For assay [11], the system named is Mus musculus. As to the kind of experiment: Effect of subcutaneous dose at 3 mg/kg on HSV-2 induced mortality in mice; 4/16. In kind it is functional. In a few lines: as §4
The subject of assay [12] is Mus musculus. As to the kind of experiment: Effect of subcutaneous dose at 30 mg/kg on HSV-2 induced mortality in mice; 12/16. Type of assay: functional. An outline of the steps: as §4
Assay [13] deals with Mus musculus. As to the kind of experiment: Effect of subcutaneous dose at 3 mg/kg on HSV-2 induced mortality in mice. In kind it is functional. An outline of the steps: as §4
Assay [14] has as its system Mus musculus. Briefly: Effect of subcutaneous dose at 30 mg/kg on HSV-2 induced mortality in mice(value in parentheses denotes probability. In kind it is functional. An outline of the steps:
as §4

Assay [15] has as its system Mus musculus. Described as §2. In kind it is functional. An outline of the steps:
as §3

Assay [16] concerns Mus musculus. As to the kind of experiment: Mean survival time of HSV-2 induced mortality in mice was determined when the 3 mg/Kg of compound was administered subcutaneously; NS means not significant. Type of assay: functional, organism-based. An outline of the steps:
as §3

For `Nc1nc(O)c2ncn(C[S+]([O-])C(CO)CO)c2n1` (centres undefined), in the assay with Human alphaherpesvirus 1, the IC50 turned out to be 25 µM.
In the case of `Nc1nc(O)c2ncn(CSC(CO)CO)c2n1`, the IC50 in the assay on Human alphaherpesvirus 1 is 0.9 µM; in the assay with Human alphaherpesvirus 2 [1] it was 8 µM; with Vero it was 900 µM; in the assay with Human betaherpesvirus 5 it was 80 µM. Also, the Mean survival time entry with Mus musculus [2] and in the assay with Mus musculus [3] was “inactive” throughout. Also, the results for the Survivors in the assay on Mus musculus [4], in the assay with Mus musculus [5] and in the assay with Mus musculus [6] were 1, 8 and 2, respectively. The Mean survival time was found to be 9.7 days in the assay on Mus musculus [7] and 9.4 days with Mus musculus [8].
In the case of `Nc1nc(O)c2ncn(CS(=O)(=O)C(CO)CO)c2n1`, the IC50 with Human alphaherpesvirus 1 came out at 40 µM.
In the case of `Nc1nc2c(ncn2COCCO)c(=O)[nH]1` [ACYCLOVIR], the IC50 in the assay on Human alphaherpesvirus 1 was determined as 0.4 µM; with Human alphaherpesvirus 2 [9] it was 1.5 µM; with Vero it was 1100 µM; in the assay with Human betaherpesvirus 5, 100 µM.
In the case of `Nc1nc2c(ncn2COC(CO)CO)c(=O)[nH]1` [GANCICLOVIR], the IC50 in the assay on Human alphaherpesvirus 1 was found to be 0.3 µM; in the assay with Human alphaherpesvirus 2 [9] it was 1.3 µM; in the assay with Vero, 500 µM; in the assay on Human betaherpesvirus 5, 6 µM. Besides, the Survivors with Mus musculus [10] is reported as 7; in the assay with Mus musculus [11], 4; with Mus musculus [12] it was 12. The Mean survival time in the assay with Mus musculus [13] is 11.2 days; with Mus musculus [14], 13.8 days; in the assay on Mus musculus [15], below 0.001; in the assay on Mus musculus [7], 12.4 days. For the same molecule, in the assay with Mus musculus [16], the Mean survival time entry is “inactive”.
